The text below walks through data of ChEMBL document CHEMBL3046693, “Discovery and characterization of sulfoxaflor, a novel insecticide targeting sap-feeding pests” (J Agric Food Chem, 2011).

Structures are written as SMILES. Converted amounts (≈) assume the structure as drawn. The source made the active and inactive calls.

The test system of one data set is Aphis gossypii. Briefly: Insecticidal activity against Aphis gossypii (cotton aphid) DAS lab strain by leaf disk bioassay. It counts as functional. The settings on record: foliar.
Data set [1] has as its system Myzus persicae. Kind of data set: Insecticidal activity against drug resistant Myzus persicae R-4013A (green peach aphid) by leaf disk bioassay. The settings on record: foliar. The format is functional.
The test system of data set [2] is Myzus persicae. Briefly: Insecticidal activity against Myzus persicae S-USIL (green peach aphid) by leaf disk bioassay. The format is functional. The settings on record: foliar.
The subject of data set [3] is Myzus persicae. Briefly: Insecticidal activity against Myzus persicae (green peach aphid) DAS lab strain by leaf disk bioassay. The format is functional. As to conditions: foliar.
The subject of data set [4] is Bemisia tabaci. Briefly: Insecticidal activity against Bemisia tabaci S-4971BT1 (sweet potato whitefly) by leaf disk bioassay. The format is functional. As to conditions: S-4971BT1, foliar.
Data set [5] has as its system Bemisia tabaci. Briefly: Insecticidal activity against rothamsted-resistant Bemisia tabaci Q-biotype R-4971BT9 (sweet potato whitefly) by leaf disk bioassay. It counts as functional. As to conditions: Q-biotype R-4971BT9, foliar.
Data set [6] deals with Bemisia tabaci. Briefly: Insecticidal activity against rothamsted-resistant Bemisia tabaci R-4991BT1 (sweet potato whitefly) by leaf disk bioassay. The settings on record: R-4991BT1, foliar. The format is functional.
Data set [7] has as its system Bemisia tabaci. Briefly: Insecticidal activity against DAS-susceptible Bemisia tabaci S-4971BT1 (sweet potato whitefly) by leaf disk bioassay. The format is functional. The settings on record: S-4971BT1, foliar.
The test system of data set [8] is Bemisia tabaci. Briefly: Insecticidal activity against DAS insecticide-resistant Bemisia tabaci B-biotype R-PBI (sweet potato whitefly) by leaf disk bioassay. The format is functional. As to conditions: foliar.
The subject of data set [9] is Bemisia tabaci. Briefly: Insecticidal activity against drug sensitive Bemisia tabaci DAS (sweet potato whitefly) lab strain by leaf disk bioassay. It counts as functional. The settings on record: foliar.
The test system of data set [10] is Bemisia tabaci. Kind of data set: Insecticidal activity against Bemisia tabaci DAS (sweet potato whitefly) lab strain by leaf disk bioassay. The settings on record: foliar. The format is functional.
Another data set has as its system Drosophila melanogaster. Briefly: Activation of Drosophila melanogaster nicotinic acetylcholine receptor alpha2 expressed in Xenopus laevis co-expressing chicken nicotinic acetylcholine receptor beta2 subunit by electrophysiology method. In short, it runs like this:
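Drosophila α2 cRNA co-injected with chicken β2 and C. elegans ric-3 chaperone into defolliculated X. laevis oocytes (≤50 nL at 1 ng/nL). Oocytes held singly in ND-96 (pH 7.6) at 18 °C and recorded 1-4 days after injection on an automated oocyte recording system.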

Data set [11] has as its system Myzus persicae. Briefly: Insecticidal activity against Myzus persicae (green peach aphid) infested UV irradiated leaves of pepper plant exposed to compound at 124 ppm assessed as insect control efficacy post 7 days UV exposure relative to untreated control. The format is functional. In short, it runs like this:
(§1)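 Aphid control on treated UV-exposed pepper leaves scored 3 days after infestation; four replicates per treatment and time point.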

Data set [12] has as its system Myzus persicae. Briefly: Insecticidal activity against Myzus persicae (green peach aphid) infested UV irradiated leaves of pepper plant exposed to compound at 124 ppm assessed as insect control efficacy post 3 days UV exposure relative to untreated control. It counts as functional. In short, it runs like this:
as §1

Data set [13] deals with Myzus persicae. Briefly: Insecticidal activity against Myzus persicae (green peach aphid) infested UV irradiated leaves of pepper plant exposed to compound at 124 ppm assessed as insect control efficacy post 0 day UV exposure relative to untreated control. The format is functional. In short, it runs like this: as §1
The subject of data set [14] is Bemisia tabaci. Kind of data set: Resistance index, ratio of LC50 for rothamsted-resistant Bemisia tabaci Q-biotype R-CHLORAKA (sweet potato whitefly) to LC50 for Bemisia tabaci SUD-S. It counts as functional.
Data set [15] deals with Bemisia tabaci. Briefly: Resistance index, ratio of LC50 for rothamsted-resistant Bemisia tabaci Q-biotype R-4971BT9 (sweet potato whitefly) to LC50 for Bemisia tabaci S-4971BT1. It counts as functional.
Data set [16] relates to Bemisia tabaci. Briefly: Resistance index, ratio of LC50 for drug resistant rothamsted-resistant Bemisia tabaci R-4991BT1 (sweet potato whitefly) to LC50 for DAS-susceptible Bemisia tabaci S-4971BT1. It counts as functional.
Data set [17] deals with Bemisia tabaci. Briefly: Resistance index, ratio of LC50 for DAS insecticide-resistant Bemisia tabaci B-biotype R-PB (sweet potato whitefly) to LC50 for drug sensitive Bemisia tabaci DAS lab strain. It counts as functional.
Data set [18] concerns Myzus persicae. Kind of data set: Resistance index, ratio of LC50 for drug resistant Myzus persicae R-4013A (green peach aphid) to LC50 for Myzus persicae S-USIL. The format is functional.
Data set [19] relates to Bemisia tabaci. Briefly: Insecticidal activity against rothamsted-resistant Bemisia tabaci Q-biotype R-CHLORAKA (sweet potato whitefly) by leaf disk bioassay. The settings on record: foliar. The format is functional.
The test system of data set [20] is Bemisia tabaci. Kind of data set: Insecticidal activity against Bemisia tabaci SUD-S (sweet potato whitefly) by leaf disk bioassay. The format is functional. The settings on record: foliar.
The test system of data set [21] is CYP6G1. Briefly: Drug metabolism in Drosophila melanogaster D.mel-2 cells over-expressing in CYP6G1 assessed as drug recovery measured 24 hr post dose by HPLC method. It counts as ADME. The settings on record: D.mel-2 cells over-expressing CYP6G1, read-out: Drug recovery.
Data set [22] can be described thus: (§2) Drug metabolism in Drosophila melanogaster D.mel-2 cells deficient in CYP6G1 assessed as drug recovery measured 24 hr post dose by HPLC method. The settings on record: 24 h. The format is ADME.
For data set [23], the system named is Myzus persicae. Kind of data set: Displacement of [3H]imidacloprid from nicotinic acetylcholine receptor in Myzus persicae (green peach aphid) homogenates by scintillation counting. In short, it runs like this:
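Frozen (-80 °C) aphids homogenized at 4 °C in sucrose/Tris/EDTA/PMSF buffer (pH 7.2), filtered, spun 3500 rpm 15 min then 17500 rpm 20 min (4 °C). Pellet resuspended in 120 mM NaCl, 50 mM Tris (pH 7.4). ~2 nM [3H]IMI, 70 μg protein/well and competitor for 60 min at ~22 °C. Protein-started, filtration-stopped, scintillation-counted; total and filter binding measured.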
On the technique in general: Displacement assays read how much labelled ligand stays bound in the presence of the test substance.

In data set [24] the test system is CYP6G1. The data set is described as §2. It counts as ADME. As to conditions: D.mel-2 cells deficient in CYP6G1, read-out: Drug recovery.
A short description of data set [25]: Stability assessed as half life for photolysis in UV chamber at 1000 ppm by HPLC method. It counts as physicochemical.

On to `O=[N+]([O-])/N=C1\NCCN1Cc1ccc(Cl)nc1` [IMIDACLOPRID], for which the 50% lethal concentration (LC50) in the data set on Aphis gossypii was determined as 7.8 µg/mL (≈ 30.5 µM); with Myzus persicae [1], 15.3 µg/mL (≈ 59.8 µM); in the data set on Myzus persicae [2], 0.896 µg/mL (≈ 3.5 µM); in the data set on Myzus persicae [3], 0.09 µg/mL (≈ 0.352 µM); in the data set on Bemisia tabaci [4], 4.4 µg/mL (≈ 17.2 µM); with Bemisia tabaci [5] it was 4500 µg/mL (≈ 17600 µM). Moreover, the median lethal concentration (LC50) in the data set with Bemisia tabaci [6] was above 1000 µg/mL; with Bemisia tabaci [7] it was 4.4 µg/mL (≈ 17.2 µM); with Bemisia tabaci [8], 174 µg/mL (≈ 681 µM); in the data set on Bemisia tabaci [9], 0.2 µg/mL (≈ 0.782 µM); with Bemisia tabaci [10], 0.37 µg/mL (≈ 1.45 µM); in the data set with Bemisia tabaci [19], above 1000 µg/mL. The molecule also yielded an LC50 in the data set on Bemisia tabaci [20] of 1.23 µg/mL (≈ 4.81 µM). Also, in the data set on Drosophila melanogaster, the result was Active. Besides, the Efficacy in the data set with Myzus persicae [11] is given as 21%; with Myzus persicae [12], 42%; in the data set with Myzus persicae [13], 100%. Further, the RatioLC50 is above 833 in the data set on Bemisia tabaci [14]; 1022 in the data set on Bemisia tabaci [15]; above 230 with Bemisia tabaci [16]; 870 with Bemisia tabaci [17]; 17.1 in the data set with Myzus persicae [18].

Take `C/C(=N\C#N)N(C)Cc1ccc(Cl)nc1` [ACETAMIPRID]: the remaining at 24 h in the data set on CYP6G1 [21] worked out at 0%. Further, the Drug recovery in data set [22] is recorded as 122.7%.

On to `CC(c1ccc(Cl)nc1)S(C)(=O)=NC#N` (configuration not stated), for which the LC50 with Aphis gossypii came to 3 µg/mL (≈ 12.3 µM); in the data set on Myzus persicae [1], 12.5 µg/mL (≈ 51.3 µM); with Myzus persicae [2], 62.3 µg/mL (≈ 256 µM); in the data set with Myzus persicae [3], 0.374 µg/mL (≈ 1.53 µM); with Bemisia tabaci [10] it was 0.29 µg/mL (≈ 1.19 µM); in the data set on Bemisia tabaci [19], 13.2 µg/mL (≈ 54.2 µM). Also, in the data set on Bemisia tabaci [20], the LC50 amounted to 4.48 µg/mL (≈ 18.4 µM). Further, the figures for the RatioLC50 with Bemisia tabaci [14] and with Myzus persicae [18] were 2.9 and 0.2, respectively.

On to `CC(c1ccc(C(F)(F)F)nc1)S(C)(=O)=NC#N` (configuration not stated) [SULFOXAFLOR], for which the LC50 stood at 0.2 µg/mL (≈ 0.721 µM) in the data set on Aphis gossypii; 1.52 µg/mL (≈ 5.48 µM) with Myzus persicae [1]; 4.13 µg/mL (≈ 14.9 µM) with Myzus persicae [2]; 0.074 µg/mL (≈ 0.267 µM) with Myzus persicae [3]; 18 µg/mL (≈ 64.9 µM) in the data set on Bemisia tabaci [4]; 39 µg/mL (≈ 141 µM) in the data set with Bemisia tabaci [5]. Also, the LC50 in the data set with Bemisia tabaci [6] is 28 µg/mL (≈ 101 µM); in the data set with Bemisia tabaci [7], 18 µg/mL (≈ 64.9 µM); in the data set with Bemisia tabaci [8], 6.4 µg/mL (≈ 23.1 µM); in the data set on Bemisia tabaci [9] it was 2.8 µg/mL (≈ 10.1 µM); in the data set on Bemisia tabaci [10], 0.85 µg/mL (≈ 3.07 µM); in the data set on Bemisia tabaci [19] it was 5 µg/mL (≈ 18 µM). Besides, the LC50 in the data set on Bemisia tabaci [20] turned out to be 1.8 µg/mL (≈ 6.49 µM). Further, the result in the data set on Myzus persicae [23] and in the data set with Drosophila melanogaster was Active. In addition, the remaining at 24 h in the data set with CYP6G1 [21] is 108%; with CYP6G1 [24] it was 105%. The Efficacy was determined as 90% in the data set on Myzus persicae [11], 100% in the data set with Myzus persicae [12] and 100% in the data set on Myzus persicae [13]. Besides, the half-life at 1000 ppm in data set [25] was 88 h. Also, the RatioLC50 is 2.8 with Bemisia tabaci [14]; 2.2 with Bemisia tabaci [15]; 1.6 in the data set with Bemisia tabaci [16]; 2.3 in the data set with Bemisia tabaci [17]; 0.37 in the data set on Myzus persicae [18].

`O=[N+]([O-])NC1=NCCN1Cc1ccc(Cl)nc1` [IMIDACLOPRID]: the remaining at 24 h was found to be 4.5% in the data set with CYP6G1 [21] and 115% in the data set on CYP6G1 [24]. The half-life at 1000 ppm in data set [25] is 7 h.

The LC50 is the concentration lethal to half of the exposed cells or organisms. Lower therefore signals greater toxicity. Broadly, the half-life is the time needed for the level to fall by half in the phase considered.
